Screening results (PubChem BioAssay)
This is a sample that favours compounds with a hit; in the whole collection about 2.3% have one here.
TRPC6 inh = mouse TRPC6 channel inhibition; Q61143; HEK293-TRPC6, membrane potential dye, ACh-evoked depolarization; hits give low values; B-score at 10 µM; 310,000 tested, 1.1% active; AID 2553;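 active = B-score under library mean minus 3 SD, initial fluorescence not abnormally high, positive integrated signal ratio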;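 note: B-score derived from integrated fluorescence ratio over the kinetic read; more negative B-score means stronger inhibition of depolarization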
TRPC4 block = inhibitors of mouse TRPC4 channel | HEK293 TRPC4beta/mu-opioid, DAMGO-evoked Fluo4 calcium flux; hits give low values | B-score at 10 µM | Q9QUQ5 | 300,000 tested, 0.39% active;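 active = B-score over 3 SD under the library average, no early fluorescence shift, positive overall ratio signal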
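System: stable TRPC4beta/mu-opioid receptor HEK293 cells; Dosing: single-point compound dosing; Measured by: Fluo4 Ca2+ flux fluorescence; Read-out basis: per-well B score of integrated baseline-normalized Fluo4 ratio.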
TRPC4 act = activators of mouse TRPC4 channel | B-score at 10 µM | 310,000 tested, 0.49% active | AID 2237 | Q9QUQ5 | HEK293 TRPC4beta/mu-opioid, Fluo4 calcium fluorescence; hits give high values;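 active = B-score above 5 SD of library B-scores, and initial fluorescence ratio not above library mean plus 5 SD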;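 note: positive B-score marks a calcium rise read as TRPC4 activation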
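Incubation: 45 min room-temperature Fluo4 loading, 110 s read / System: HEK293 cells stably co-expressing mouse TRPC4beta and mu-opioid receptor / Signal: Fluo4 fluorescence, kinetic / Control set: buffer (low) and maximal DAMGO (high) / Measure: integrated baseline-normalised fluorescence ratio, converted to per-well B score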
TRPC4 potent = allosterically enhances the mouse TRPC4 cation channel | Q9QUQ5 | HEK293 TRPC4beta/mu-opioid, DAMGO EC20, Fluo-4 Ca2+ flux; hits give high values | B-score at 10 µM | 310,000 tested, 0.42% active | AID 2227;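 active = B-score of calcium response area above 5 SD of library B-scores, with initial fluorescence ratio within 5 SD of library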;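 note: B-score of integrated fluorescence ratio over time as area under calcium response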
TRPC6 act = activators of mouse TRPC6 channel. Q61143. HEK293-TRPC6 membrane potential dye fluorescence; hits give high values. B-score at 10 µM. 310,000 tested, 0.13% active. AID 2550;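 active = B-score of the integrated fluorescence ratio above library mean plus 3 SD, and starting fluorescence ratio within library mean plus 5 SD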;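 note: higher score means more depolarization so channel activation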
Starred values were filed as active, the others as inactive; i = inactive.

SMILES | TRPC6 inh | TRPC4 block | TRPC4 act | TRPC4 potent | TRPC6 act
COc1ccc2oc(C(=O)c3ccccc3)c(NC(=O)CN3CCN(C)CC3)c2c1 | -8.1* | i | 51* | 19* | i
COc1ccc(NC(=O)CN(c2ccc(OC)cc2)S(=O)(=O)c2c(C)nn(C)c2C)cc1 | i | i | i | i | i
CC(Sc1nnnn1-c1ccccc1)C(=O)Nc1ccc(N2CCN(C)CC2)cc1 (stereo not drawn) | i | i | 47* | i | i
CC(C)c1c(O)nc(SCCC(=O)O)[nH]c1=O | i | i | i | i | i
CC1CCN(C(C)C(=O)Nc2ccccc2-c2ccccc2)CC1 (stereo not drawn) | i | -7* | i | i | i
O=C(O)c1cccnc1C(=O)N1CCc2c([nH]c3ccccc23)C1C(F)(F)F (stereo not drawn) | i | i | i | i | i
CC(=O)C(Sc1ncnc2sc3c(c12)CCCC3)C(C)=O | i | i | i | i | i
Clc1ccc(-c2c[n+](Cc3cccc(Cl)c3)c3n2CCC3)cc1 | i | -6* | i | i | i
Cc1sc2ncnc(NC3CCN(Cc4ccccc4)CC3)c2c1C | i | i | 193* | i | i
CCCCCSc1nnc2c(n1)OC(c1cccn1C)N(C(C)=O)c1ccccc1-2 (stereo not drawn) | i | i | 193* | i | i
c1ccc(-c2nc(NCc3cccnc3)c3ccccc3n2)cc1 | i | -6* | i | i | i
O=C(CCCSc1nc2ccccc2[nH]1)Nc1nnc(-c2ccccc2)o1 | i | -6* | i | i | i
CC(=O)Oc1c(C)cc(O)c2ccccc12 | i | i | i | 17* | i
Nc1cnc(Nc2ccc(Br)cc2)nc1N | i | i | i | i | i
CC(C)n1cc(CN2CCN(CCc3ccccc3)C(CCO)C2)cn1 (stereo not drawn) | i | i | i | i | i
CCCCOC(=O)c1ccc(NC(=O)c2ccoc2C)cc1 | i | i | i | i | i
CCN(Cc1ccccc1)S(=O)(=O)c1ccc(C(=O)N(CCCN(C)C)c2nc3cc4c(cc3s2)OCO4)cc1 | i | -6* | 45* | i | i
Cc1ccccc1N(C(=O)c1snc(C(N)=O)c1N)C(C(=O)NCC1CCCO1)c1ccc(N(C)C)cc1 (stereo not drawn) | i | i | i | i | i
Cc1ccc(-c2c[n+](CC(=O)Nc3nc(-c4ccc(F)cc4)cs3)c3n2CCC3)cc1 | i | -6* | i | i | i
Cc1ccc(OCc2cc(C(=O)N(C)CCc3nc4ccccc4[nH]3)no2)cc1C | i | -6* | i | i | i
COc1cc(C)c(/C=C(\C#N)C(=O)Nc2ccc(C)cc2)cc1C(C)C | i | i | i | i | i
C=CCn1c(SCC(=O)N2CCN(CCO)CC2)nc2sc3c(c2c1=O)CCC3 | i | i | i | i | i
Nc1c(C(=O)c2ccc(Cl)cc2)sc2nsc(SCCN3CCOCC3)c12 | i | i | i | i | i
OCCN(CCO)c1ncnc2c1sc1nc(N3CCOCC3)c3c(c12)CCCC3 | i | i | i | 15* | i
Cc1ccn2c(CNCCn3cccn3)c(C(=O)N3CCCCCC3)nc2c1 | i | i | i | i | i
SMILES | TRPC6 inh | TRPC4 block | TRPC4 act | TRPC4 potent | TRPC6 act
COc1ccc(C(c2c(O)ccc3ccccc23)N2CCOCC2)c(OC)c1 (stereo not drawn) | i | -6* | i | i | i
Cc1ccc(NC(=O)C2C3C=CC4(O3)C2C(=O)N(CCCN2CCCC2)C4C(=O)NC2CCCCC2)cc1Cl (stereo not drawn) | i | i | i | i | i
COc1ccc2c(c1)C=C(CN1CCC(CO)(CCc3ccccc3)CC1)CO2 | i | -6* | i | i | i
O=C(CC1C(=O)NCCN1C(=O)Nc1ccccc1)Nc1cc(Cl)cc(Cl)c1 (stereo not drawn) | i | i | i | 16* | i
COc1cccc(NC(=O)CSc2nc(O)c(C)c(=O)n2-c2ccc(C)cc2)c1 | i | i | i | i | i
CCOc1cc(/C=C2\C(=N)N3N=CSC3=NC2=O)ccc1OS(=O)(=O)c1ccccc1 | i | -6* | i | i | i
CN(Cc1ccccc1)C(=O)CSc1nnc(-c2ccco2)n1-c1ccccc1 | i | -7* | i | i | i
Cc1cc(NC(=O)CC2(CC(=O)O)CCCC2)n(C)n1 | i | i | i | i | i
N=c1n(CCO)c2ccccc2n1Cc1ccc(Cl)cc1 | i | -6* | i | i | i
CC(=O)N(Cc1c(C)nn(-c2ccccc2)c1Cl)c1ccc(Cl)cc1 | i | i | i | i | i
CSCCC(NC(=O)c1ccccc1Cl)C(=O)N1CCN(c2ccccn2)CC1 (stereo not drawn) | i | i | i | i | i
COc1ccc(CCNC(=O)CCCOc2cc(=O)n(C)c3ccccc23)cc1OC | i | i | i | i | i
O=Cc1c(SCCO)nc2ccccn2c1=O | i | i | i | i | i
CCOc1cc(/C=N/NC(=O)c2ccc(CN3CCOCC3)cc2)ccc1OC | i | i | i | i | i
COc1ccccc1C(=O)Nc1nsc(-c2ccccc2)n1 | i | i | i | i | i
O=[N+]([O-])c1cccc(-c2ccc(CN3CCCCC3)o2)c1 | i | i | i | 13* | i
CC(NCCS(=O)(=O)c1ccc(Cl)cc1)c1cccc(Cl)c1 (stereo not drawn) | i | i | i | i | i
COC(=O)[C@@]12CCCCN1[C@H](c1ccc(-c3cccc(Cl)c3)c(OC)c1)[C@H]1C(=O)N(C)C(=O)[C@H]12 | i | i | i | 25* | i
CCn1c(CN2CCN(Cc3ccc(C)cc3)C(CCO)C2)nc2ccccc21 (stereo not drawn) | i | i | 172* | i | i
CN(C(=O)c1ccc(OC2CCN(CCc3ccccc3)CC2)cc1)C1CCCCC1 | i | -6* | i | i | i
CCN(CC)c1ncnc2c1[nH]c1ccccc12 | i | -5* | i | i | i
COC(=O)[C@H]1[C@H](c2ccccc2)[C@H](C(=O)OC)O[C@H]1c1ccccc1 | i | i | i | i | i
Cc1ccc(C2(CCN)CCOC(C(C)C)C2)cc1 (stereo not drawn) | i | i | i | i | i
COc1cccc(C(C)NC(=O)Nc2cccc(C(F)(F)F)c2)c1 (stereo not drawn) | i | i | i | i | i
O=S(=O)(c1ccc(Br)cc1Cl)N1CCN(CCO)CC1 | i | i | 83* | i | i
CCCCN(C)CCNC(=S)Nc1ccc2nc(N3CCN(CC)CC3)cc(C)c2c1 | i | i | i | 16* | i
